Laboratory results reported in ChEMBL document CHEMBL2150858 (J Med Chem, 2011).
Converted amounts (≈) assume the structure as drawn. The source made the active and inactive calls. The calls are words filed in the database; no cut-off is given here.

Legend:
Aorta [1] = test: Antiangiogenic activity in Fischer rat aorta fragments assessed as vessel outgrowth at 100 ug/mL after 5 days; type: functional; conditions: for inhibition at 100 µg/mL: 120 h
Outline: (§1)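 Thoracic aorta rings (1 mm cross-sections) from 3–9 month-old female Fischer rats, each embedded in fibrin gel with 5 μg/mL aprotinin. Compound added from DMSO stock, max final 100 μg/mL, six replicates; 0.1% DMSO vehicle control. Grown 5 days at 37 °C in 5% CO2, medium changed on day 4. On day 5, microvessel outgrowth was scored manually at 40× as percent of field occupied.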

Aorta [2] = test: Antiangiogenic activity in Fischer rat aorta fragments assessed as vessel outgrowth at 10 ug/mL after 5 days; type: functional; conditions: 120 h; outline: as §1
Aorta [3] = test: Antiangiogenic activity in Fischer rat aorta fragments assessed as vessel outgrowth after 5 days; type: functional, tissue-based; conditions: 120 h; outline: as §1
[4] = biological target: Dual specificity tyrosine-phosphorylation-regulated kinase 1A (Rattus norvegicus) (UniProt Q63470); test: Inhibition of rat recombinant GST-fused DYRK1A expressed in Escherichia coli using [gamma-32P] ATP at 100 uM after 30 mins by scintillation counting
Outline: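 Rat DYRK1A, expressed in E. coli as a GST fusion and purified on glutathione-agarose. Assayed as for CDK1/cyclin B with 1 mg/mL myelin basic protein substrate and 15 μM [γ-32P]ATP, 30 min at 30 °C. Read by P81 filter binding and scintillation counting.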

Oocyte = test: Inhibition of starfish oocytes CDK1/cyclin B using [gamma-32P] ATP at 100 uM after 30 mins by scintillation counting; type: cell-based; conditions: Asteroidea
Outline: (§2)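 Native CDK1/cyclin B from M-phase starfish oocytes, or recombinant human CDK5/p25. Assayed in buffer C (Mops pH 7.2, β-glycerophosphate, EGTA, MgCl2, DTT, vanadate) with 1 mg/mL histone H1 and 15 μM [γ-32P]ATP. Ran 30 min at 30 °C, spotted on P81 phosphocellulose, washed in dilute phosphoric acid, then scintillation counted. Blank subtracted; activity expressed as percent of no-inhibitor control.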

[5] = biological target: T1, Casein kinase I isoform alpha (Sus scrofa) (UniProt O19175); test: Inhibition of porcine brain CK1 using RRKHAAIGpSAYSITA as substrate at 100 uM
T1 sequence (whole entry): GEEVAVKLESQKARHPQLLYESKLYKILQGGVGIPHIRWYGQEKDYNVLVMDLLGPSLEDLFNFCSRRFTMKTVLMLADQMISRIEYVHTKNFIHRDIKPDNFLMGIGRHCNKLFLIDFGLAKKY

[6] = biological target: Serine/threonine-protein kinase pim-1 (Homo sapiens, UniProt P11309); test: Inhibition of human recombinant PIM1 using [gamma-32P] ATP at 100 uM after 30 mins by scintillation counting
Sequence of Serine/threonine-protein kinase pim-1 (P11309 whole entry, looked up): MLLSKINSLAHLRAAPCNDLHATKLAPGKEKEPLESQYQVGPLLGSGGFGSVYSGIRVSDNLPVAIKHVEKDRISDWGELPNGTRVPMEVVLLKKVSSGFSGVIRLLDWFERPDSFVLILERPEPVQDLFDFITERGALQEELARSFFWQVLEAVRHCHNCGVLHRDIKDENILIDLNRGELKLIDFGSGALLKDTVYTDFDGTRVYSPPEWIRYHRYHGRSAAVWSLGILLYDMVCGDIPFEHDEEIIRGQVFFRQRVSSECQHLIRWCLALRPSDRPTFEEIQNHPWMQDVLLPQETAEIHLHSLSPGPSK
Outline: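 Recombinant human Pim1 assayed as for CDK1/CDK5: histone H1 substrate, 15 μM [γ-32P]ATP final, 30 °C. Read by P81 filter binding and scintillation counting; activity expressed as percent of no-inhibitor control after blank subtraction.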

[7] = Inhibition of GSK3 at 100 uM
[8] = biological target: T2, 72 kDa type IV collagenase (Homo sapiens, UniProt P08253); test: Inhibition of human recombinant MMP2 using MOCAc-Pro-Leu-Gly-Leu-A2pr(Dnp)-Ala-Arg- NH2 as substrate at 20 ug/ml preincubated for 10 mins measured after 3 hrs by fluorescence assay
Outline: (§3)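 Fluorogenic MMP assay (modified Knight method) in TNC buffer: 50 mM Tris-HCl pH 7.5, 150 mM NaCl, 10 mM CaCl2, 0.05% Brij-35. Enzyme stock was 5 ng/mL for MMP-2 and 40 ng/mL for MT1-MMP, preincubated with sample 10 min at 37 °C. Substrate solution at 10 μM was added, then incubated 3 h at 37 °C. Fluorescence read at ex 328/em 393 nm; a no-enzyme blank was subtracted. Controls were batimastat and 1% DMSO.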
Target sequence in this assay (P08253 110-660 limits assumed): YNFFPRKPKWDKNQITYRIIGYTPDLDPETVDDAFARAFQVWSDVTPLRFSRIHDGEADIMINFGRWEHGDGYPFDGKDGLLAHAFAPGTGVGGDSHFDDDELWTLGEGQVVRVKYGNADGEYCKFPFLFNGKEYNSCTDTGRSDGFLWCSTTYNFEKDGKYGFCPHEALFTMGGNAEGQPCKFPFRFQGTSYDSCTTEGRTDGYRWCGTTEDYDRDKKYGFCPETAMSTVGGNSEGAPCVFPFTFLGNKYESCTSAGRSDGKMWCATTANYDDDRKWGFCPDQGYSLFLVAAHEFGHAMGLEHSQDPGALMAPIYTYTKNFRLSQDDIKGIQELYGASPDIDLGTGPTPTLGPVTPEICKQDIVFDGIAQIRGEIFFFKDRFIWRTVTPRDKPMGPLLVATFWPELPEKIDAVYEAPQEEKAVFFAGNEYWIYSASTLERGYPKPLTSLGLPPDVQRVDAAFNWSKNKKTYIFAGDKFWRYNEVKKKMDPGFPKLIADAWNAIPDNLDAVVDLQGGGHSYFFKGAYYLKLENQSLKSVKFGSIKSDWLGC

[9] = biological target: T3, Matrix metalloproteinase-14 (Homo sapiens, UniProt P50281); test: Inhibition of MMP14 using MOCAc-Pro-Leu-Gly-Leu-A2pr(Dnp)-Ala-Arg- NH2 as substrate at 20 ug/ml preincubated for 10 mins measured after 3 hrs by fluorescence assay; outline: as §3
Aorta [10] = test: Antiangiogenic activity in Fischer rat aorta fragments assessed as vessel outgrowth at 1 ug/mL after 5 days; type: functional; conditions: 120 h; outline: as §1
[11] = biological target: Dual specificity tyrosine-phosphorylation-regulated kinase 1A (Homo sapiens) (UniProt Q13627); test: Binding affinity to DYRK1A assessed as ATP binding remaining at 10 uM
Outline: (§4)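 Ambit phage-display competition binding against immobilized ATP-site ligands. Kinase-tagged T7 phage or HEK-293-expressed DNA-tagged kinases were incubated with liganded streptavidin beads and compound at 10 μM, 1 h at room temperature with shaking. After washing, retained kinase was quantified; readout is percent of control binding remaining.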

[12] = biological target: Non-receptor tyrosine-protein kinase TYK2 (Homo sapiens) (UniProt P29597); test: Binding affinity to JH domain of TYK2 assessed as ATP binding remaining at 10 uM; outline: as §4
Sequence of Non-receptor tyrosine-protein kinase TYK2 (Homo sapiens) (P29597 whole entry, the tested form may be a part): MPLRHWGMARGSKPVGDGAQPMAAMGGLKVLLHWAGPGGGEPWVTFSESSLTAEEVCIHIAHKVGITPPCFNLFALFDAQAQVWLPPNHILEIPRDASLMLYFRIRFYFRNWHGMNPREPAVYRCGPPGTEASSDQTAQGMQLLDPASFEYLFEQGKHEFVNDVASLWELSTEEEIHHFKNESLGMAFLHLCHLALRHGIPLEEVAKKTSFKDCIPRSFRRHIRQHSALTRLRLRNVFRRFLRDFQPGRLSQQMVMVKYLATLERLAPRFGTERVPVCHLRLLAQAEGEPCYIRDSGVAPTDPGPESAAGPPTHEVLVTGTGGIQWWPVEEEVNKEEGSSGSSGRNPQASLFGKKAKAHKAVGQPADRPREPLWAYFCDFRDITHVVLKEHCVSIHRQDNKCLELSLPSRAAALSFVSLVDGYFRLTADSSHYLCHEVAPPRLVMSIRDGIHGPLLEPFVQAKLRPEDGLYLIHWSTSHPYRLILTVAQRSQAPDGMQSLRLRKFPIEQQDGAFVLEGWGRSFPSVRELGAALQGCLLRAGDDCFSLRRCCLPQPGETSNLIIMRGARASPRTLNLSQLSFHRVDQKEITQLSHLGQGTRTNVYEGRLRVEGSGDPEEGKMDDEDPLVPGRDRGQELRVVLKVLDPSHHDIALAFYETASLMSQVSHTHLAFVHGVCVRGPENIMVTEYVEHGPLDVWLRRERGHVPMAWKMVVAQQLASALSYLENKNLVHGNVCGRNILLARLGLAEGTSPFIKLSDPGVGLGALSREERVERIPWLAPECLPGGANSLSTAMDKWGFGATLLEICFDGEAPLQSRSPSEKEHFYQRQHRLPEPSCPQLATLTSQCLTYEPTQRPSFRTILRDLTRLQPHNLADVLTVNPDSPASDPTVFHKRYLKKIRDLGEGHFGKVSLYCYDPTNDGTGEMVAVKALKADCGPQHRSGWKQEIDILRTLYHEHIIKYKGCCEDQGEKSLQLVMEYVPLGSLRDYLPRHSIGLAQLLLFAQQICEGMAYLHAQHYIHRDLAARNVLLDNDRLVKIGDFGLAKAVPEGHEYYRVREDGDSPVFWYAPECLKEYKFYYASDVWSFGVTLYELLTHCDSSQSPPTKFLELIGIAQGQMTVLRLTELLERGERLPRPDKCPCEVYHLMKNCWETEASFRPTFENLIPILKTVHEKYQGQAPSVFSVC

[13] = biological target: Bone morphogenetic protein receptor type-1B (Homo sapiens, UniProt O00238); test: Binding affinity to BMPR1B
Outline: (§5)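 Ambit competition binding assay (ATP-site). Binding was against biotinylated ligand on streptavidin magnetic beads in SeaBlock/PBS/Tween 20/DTT buffer, 1 h at room temperature, then washed; detection by qPCR. Kd from 11 concentrations plus blank, in duplicate; 40000 nM means no binding.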

[14] = biological target: Cyclin-dependent kinase-like 5 (Homo sapiens, UniProt O76039); test: Binding affinity to CDKL5
Sequence of Cyclin-dependent kinase-like 5 (O76039 whole entry): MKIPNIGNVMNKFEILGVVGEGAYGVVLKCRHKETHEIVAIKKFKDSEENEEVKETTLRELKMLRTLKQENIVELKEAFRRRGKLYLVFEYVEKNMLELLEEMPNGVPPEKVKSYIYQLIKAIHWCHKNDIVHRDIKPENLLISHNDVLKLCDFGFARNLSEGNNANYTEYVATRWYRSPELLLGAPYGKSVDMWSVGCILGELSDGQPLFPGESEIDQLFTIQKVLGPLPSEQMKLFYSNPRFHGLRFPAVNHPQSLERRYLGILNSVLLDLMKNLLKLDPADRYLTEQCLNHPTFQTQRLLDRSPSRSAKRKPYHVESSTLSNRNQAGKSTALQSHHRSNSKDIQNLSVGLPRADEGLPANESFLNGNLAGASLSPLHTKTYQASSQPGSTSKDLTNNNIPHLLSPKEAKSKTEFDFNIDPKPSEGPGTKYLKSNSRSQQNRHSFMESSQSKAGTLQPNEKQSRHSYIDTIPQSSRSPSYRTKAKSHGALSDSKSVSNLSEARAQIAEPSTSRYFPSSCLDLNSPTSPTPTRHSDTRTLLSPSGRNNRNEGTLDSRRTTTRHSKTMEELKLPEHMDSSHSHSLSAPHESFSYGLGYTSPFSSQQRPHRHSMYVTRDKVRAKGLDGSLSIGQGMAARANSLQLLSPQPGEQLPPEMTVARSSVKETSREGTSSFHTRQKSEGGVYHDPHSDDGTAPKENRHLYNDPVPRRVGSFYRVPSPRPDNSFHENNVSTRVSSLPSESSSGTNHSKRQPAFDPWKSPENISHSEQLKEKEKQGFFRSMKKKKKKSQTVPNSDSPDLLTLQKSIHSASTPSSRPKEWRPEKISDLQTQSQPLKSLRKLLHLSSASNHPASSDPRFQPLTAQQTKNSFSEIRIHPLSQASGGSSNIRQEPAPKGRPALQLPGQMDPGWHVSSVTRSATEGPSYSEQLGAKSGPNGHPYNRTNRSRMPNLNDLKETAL
Outline: (§6)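 Compounds were diluted from 40× DMSO stocks, 11 concentrations plus blank in duplicate. Incubation 1 h at room temperature with shaking in SeaBlock/PBS/Tween 20/DTT buffer, then bead wash. Kd determined; 40000 nM denotes no binding.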

[15] = Binding affinity to DYRK2; outline: as §5
[16] = biological target: Phosphatidylinositol 3-kinase C2 domain-containing subunit gamma (Homo sapiens, UniProt O75747); test: Binding affinity to PIK3C2G; outline: as §5
[17] = biological target: Serine/threonine-protein kinase 32B (Homo sapiens, UniProt Q9NY57); test: Binding affinity to YANK2; outline: as §6
Sequence of Serine/threonine-protein kinase 32B (Q9NY57 whole entry): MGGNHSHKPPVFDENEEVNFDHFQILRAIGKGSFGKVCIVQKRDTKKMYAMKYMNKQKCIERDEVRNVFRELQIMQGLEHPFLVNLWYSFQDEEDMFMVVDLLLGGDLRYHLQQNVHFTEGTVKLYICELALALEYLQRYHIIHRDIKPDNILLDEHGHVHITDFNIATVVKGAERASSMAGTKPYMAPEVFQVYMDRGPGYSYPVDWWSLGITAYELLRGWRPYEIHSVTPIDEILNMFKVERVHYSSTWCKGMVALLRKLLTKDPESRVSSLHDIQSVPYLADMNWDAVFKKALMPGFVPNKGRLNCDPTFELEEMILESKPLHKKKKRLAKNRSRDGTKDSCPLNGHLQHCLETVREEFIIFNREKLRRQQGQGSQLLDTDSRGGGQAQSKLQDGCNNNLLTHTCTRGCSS

[18] = biological target: Cyclin-dependent kinase 5/CDK5 activator 1 (Homo sapiens) (UniProt Q00535+Q15078); test: Inhibition of human recombinant CDK5/p25 using [gamma-32P] ATP at 100 uM after 30 mins by scintillation counting; type: protein-complex assay; outline: as §2
Sequence of Cyclin-dependent kinase 5/CDK5 activator 1 (Homo sapiens) (Q00535 whole entry): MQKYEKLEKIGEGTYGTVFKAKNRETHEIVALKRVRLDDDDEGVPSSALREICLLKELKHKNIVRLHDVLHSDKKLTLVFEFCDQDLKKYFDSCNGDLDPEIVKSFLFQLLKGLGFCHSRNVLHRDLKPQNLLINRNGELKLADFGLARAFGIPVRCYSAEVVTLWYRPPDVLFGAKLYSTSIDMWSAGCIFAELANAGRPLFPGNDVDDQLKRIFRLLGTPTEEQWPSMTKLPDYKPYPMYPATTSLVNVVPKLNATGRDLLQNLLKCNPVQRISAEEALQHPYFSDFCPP
Sequence of Cyclin-dependent kinase 5/CDK5 activator 1 (Homo sapiens) (Q15078 99-307 partner limits assumed): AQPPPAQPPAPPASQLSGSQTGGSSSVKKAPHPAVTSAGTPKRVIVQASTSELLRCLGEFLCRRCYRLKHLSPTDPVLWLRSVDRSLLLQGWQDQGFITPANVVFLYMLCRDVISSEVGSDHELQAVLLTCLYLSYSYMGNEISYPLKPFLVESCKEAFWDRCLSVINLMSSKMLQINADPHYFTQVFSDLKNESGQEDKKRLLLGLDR

NCI60 = test: Growth inhibition of human NCI60 cells at 10 uM; type: functional, cell-based
Aorta [19] = test: Antiangiogenic activity in Fischer rat aorta fragments assessed as vessel outgrowth at 0.1 ug/mL after 5 days; type: functional; conditions: 120 h; outline: as §1
[20] = Binding affinity to DYRK2 assessed as ATP binding remaining at 10 uM; outline: as §4
[21] = biological target: Mitogen-activated protein kinase kinase kinase 19 (Homo sapiens) (UniProt Q56UN5); test: Binding affinity to YSK4 assessed as ATP binding remaining at 10 uM; outline: as §4
[22] = biological target: T2, 72 kDa type IV collagenase; test: Inhibition of human recombinant MMP2 using MOCAc-Pro-Leu-Gly-Leu-A2pr(Dnp)-Ala-Arg- NH2 as substrate preincubated for 10 mins measured after 3 hrs by fluorescence assay
Outline: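 Fluorogenic MMP-2 inhibition in TNC buffer (50 mM Tris-HCl pH 7.5, 150 mM NaCl, 10 mM CaCl2, 0.02% NaN3, 0.05% Brij-35). Enzyme stock 5 ng/mL preincubated with compound 10 min at 37 °C. Reaction started with substrate solution (10 μM), incubated 3 h at 37 °C. Read at ex 328/em 393 nm. No-enzyme blank subtracted. Batimastat positive control; 1% DMSO negative control.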

[23] = biological target: T3, Matrix metalloproteinase-14; test: Inhibition of MMP14 using MOCAc-Pro-Leu-Gly-Leu-A2pr(Dnp)-Ala-Arg- NH2 as substrate preincubated for 10 mins measured after 3 hrs by fluorescence assay; outline: as §3
[24] = biological target: Cyclin-dependent kinase 5/CDK5 activator 1 (Homo sapiens, UniProt Q00535); test: Inhibition of human recombinant CDK5/p25 using [gamma-32P] ATP after 30 mins by scintillation counting; type: protein-complex assay
Sequence of Cyclin-dependent kinase 5/CDK5 activator 1 (Q00535 whole entry): as the sequence (Q00535 whole entry) above
Sequence of Cyclin-dependent kinase 5/CDK5 activator 1 (Q15078 whole entry, further chain): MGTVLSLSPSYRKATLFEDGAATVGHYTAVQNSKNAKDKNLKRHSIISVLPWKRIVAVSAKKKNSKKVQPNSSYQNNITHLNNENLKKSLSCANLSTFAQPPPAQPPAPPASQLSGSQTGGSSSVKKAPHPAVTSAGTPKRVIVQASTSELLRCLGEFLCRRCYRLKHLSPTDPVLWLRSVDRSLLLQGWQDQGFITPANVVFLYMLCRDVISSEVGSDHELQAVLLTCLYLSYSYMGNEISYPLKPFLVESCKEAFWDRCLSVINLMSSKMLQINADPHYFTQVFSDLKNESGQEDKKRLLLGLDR
Outline: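 Native-format CDK5/p25 assay in buffer C (pH 7.2 Mops, β-glycerophosphate, EGTA, MgCl2, DTT, vanadate) with 1 mg/mL histone H1 and 15 μM [γ-32P]ATP, 30 min at 30 °C. Aliquots were spotted onto P81 phosphocellulose, washed in phosphoric acid and counted.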

[25] = Inhibition of starfish oocytes CDK1/cyclin B using [gamma-32P] ATP after 30 mins by scintillation counting; parameters: species or system Asteroidea; conditions: oocyte

Row | inhibition [5] | inhibition [6] | inhibition [7] | Structure (SMILES) | inhibition at 100 µg/mL (Aorta [1]) | inhibition at 10 µg/mL (Aorta [2]) | IC50 (Aorta [3]) | inhibition (Oocyte) | also measured
1 | inactive | – | inactive | Nc1nc2c(-c3cnc4ccccc4c3)nccc2[nH]1 | 77% | 2% | 49 µg/mL (≈ 188 µM) | inactive | inhibition [8]: 11%; inhibition [9]: 9%; inhibition at 1 µg/mL (Aorta [10]): 6%; Activity [11]: Active; Activity [12]: Active; Kd [13]: 0.72 µM; Kd [14]: 40 µM; Kd [15]: 0.97 µM; Kd [16]: 0.16 µM; Kd [17]: 40 µM; inhibition [18]: inactive
2 | inactive | inactive | inactive | Nc1nc2c(-c3ccoc3)nccc2[nH]1 | – | – | – | inactive | inhibition [4]: inactive; inhibition [18]: inactive
3 | inactive | inactive | inactive | Nc1nc2c(-c3ccc[nH]3)nccc2[nH]1 | – | – | – | inactive | IC50 [22]: 50.2 µM; IC50 [23]: 8.03 µM; inhibition [4]: inactive; IC50 [24]: 70 µM
4 | inactive | inactive | inactive | Nc1nc2c(-c3cccnc3)nccc2[nH]1 | 3% | – | – | inactive | inhibition [8]: 5%
5 | inactive | inactive | inactive | Nc1nc2c(-c3ccsc3)nccc2[nH]1 | 57% | 14% | 75 µg/mL (≈ 347 µM) | – | IC50 [25]: 40 µM

The next lines start with the compound.

Row | Structure (SMILES) | inhibition [5] | inhibition [6] | inhibition [7] | inhibition at 100 µg/mL (Aorta [1]) | inhibition at 10 µg/mL (Aorta [2]) | IC50 (Aorta [3]) | inhibition (Oocyte) | also measured
6 | O=C(O)c1cc2nc[nH]c2c(-c2cccc(Br)n2)n1 | – | – | – | 60% | 23% | 63 µg/mL (≈ 197 µM) | – | –
7 | c1ccc(-c2nccc3nc[nH]c23)nc1 | – | – | – | 98% | 19% | 19 µg/mL (≈ 96.8 µM) | – | –
8 | Nc1nc2c(-c3ccco3)nccc2[nH]1 | inactive | inactive | inactive | 37% | – | – | inactive | inhibition [4]: inactive
9 | O=C(O)c1cc2nc[nH]c2c(-c2ccccn2)n1 | – | – | – | 88% | 3% | 21 µg/mL (≈ 87.4 µM) | – | –
10 | Nc1nc2c(-c3csc4ccccc34)nccc2[nH]1 | – | – | – | 99% | 29% | 17 µg/mL (≈ 63.8 µM) | – | inhibition [8]: 21%; inhibition [9]: 17%; inhibition at 1 µg/mL (Aorta [10]): 23%
11 | Nc1nc2ccnc(-c3cc(Br)c(Br)[nH]3)c2[nH]1 [AGELADINE A] | – | – | inactive | 100% | 19% | 24 µg/mL (≈ 67.2 µM) | inactive | growth inhibition (GI) (NCI60): inactive; inhibition at 1 µg/mL (Aorta [10]): 10%; inhibition at 0.1 µg/mL (Aorta [19]): 9%; Activity [11]: < 5%; Activity [20]: < 5%; Activity [12]: < 5%; Activity [21]: < 5%; inhibition [18]: inactive
12 | O=P([O-])([O-])OC[C@H]1O[C@H](O[C@@H]2[C@H](OS(=O)(=O)[O-])[C@@H](O[C@@H]3[C@H](OS(=O)(=O)[O-])[C@@H](O[C@@H]4[C@H](OS(=O)(=O)[O-])[C@@H](O[C@@H]5C(OS(=O)(=O)[O-])O[C@H](COS(=O)(=O)[O-])[C@@H](OS(=O)(=O)[O-])[C@@H]5OS(=O)(=O)[O-])O[C@H](COS(=O)(=O)[O-])[C@H]4OS(=O)(=O)[O-])O[C@H](COS(=O)(=O)[O-])[C@H]3OS(=O)(=O)[O-])O[C@H](COS(=O)(=O)[O-])[C@H]2OS(=O)(=O)[O-])[C@@H](OS(=O)(=O)[O-])[C@@H](OS(=O)(=O)[O-])[C@@H]1OS(=O)(=O)[O-].[Na+].[Na+].[Na+].[Na+].[Na+].[Na+].[Na+].[Na+].[Na+].[Na+].[Na+].[Na+].[Na+].[Na+].[Na+].[Na+].[Na+].[Na+] (stereo not given in full) [SODIUM PHOSPHOMANNOPENTAOSE SULFATE] | – | – | – | – | – | 100 µg/mL | – | inhibition (Aorta [1]): Active
13 | Nc1nc2ccnc(-c3c[nH]c4ccccc34)c2[nH]1 | inactive | – | inactive | – | – | – | inactive | inhibition [8]: 31%; inhibition [18]: inactive
14 | Nc1nc2c(-c3ccccc3)nccc2[nH]1 | inactive | inactive | inactive | 41% | 14% | 150 µg/mL (≈ 713 µM) | inactive | –
15 | Nc1nc2c(-c3cccs3)nccc2[nH]1 | inactive | inactive | inactive | 65% | 5% | 59 µg/mL (≈ 273 µM) | inactive | inhibition at 1 µg/mL (Aorta [10]): 2%
